Measured values collected from several papers.
SIRT3: NAD-dependent protein deacetylase sirtuin-3, mitochondrial (SIRT3, Homo sapiens, UniProt Q9NTG7)
PTGS1: Prostaglandin G/H synthase 1 (PTGS1, Ovis aries, UniProt P05979)

With `Cn1c(CNC(=S)NCCCC[C@H](NS(=O)(=O)c2cccc(F)c2)C(=O)N[C@@H](Cc2c[nH]c3ccccc23)C(=O)NC2CCC2)n[nH]c1=S` the inhibition was 51% (SIRT3; enzyme activity; inhibitor; 30 µM).
For `CCCCCC1CC(=O)c2cccc(Br)c2O1` (centres unmarked), the inhibition was 6.7% (SIRT3; enzyme activity; inhibitor; fluorescence; 200 µM).
For `O=C(Nc1ccc(F)cc1)Nc1cccc(C(=O)Nc2ccc3[nH]ncc3c2)c1`, the inhibition was 16.8% (BDNF/NT-3 growth factors receptor (NTRK2, Homo sapiens, UniProt Q16620); enzyme activity; inhibitor; FRET; 1 µM).
For `COc1cc(NC(C)=O)c(Cl)cc1C(=O)Nc1nccs1`, the inhibition was -34.8% (Gamma-aminobutyric acid receptor subunit alpha-1 (GABRA1, Homo sapiens, UniProt P14867); cell-free assay; 10 µM).
With `CN(C)C1CCN(CC#Cc2nn(C3CCCC3)c3nc(NCc4ccccc4)ncc23)C1` (centres unmarked) the inhibition was 5% (Activin receptor type-1B (ACVR1B, Homo sapiens, UniProt P36896); enzyme activity; inhibitor; FRET; 1 µM).
`O=c1c(O[C@@H]2O[C@H](CO)[C@@H](O)[C@H](O)[C@H]2O)c(-c2ccc(O)cc2)oc2cc(O[C@@H]3O[C@H](CO)[C@@H](O)[C@H](O)[C@H]3O)cc(O)c12` has an inhibition of 62.9% (PTGS1; enzyme activity; inhibitor; absorbance; 50 µM).
The inhibition of `O=C1CC(CCNC(=S)NCCCC[C@H](NS(=O)(=O)c2cccc(F)c2)C(=O)N[C@@H](Cc2c[nH]c3ccccc23)C(=O)NC2CCC2)=NO1` is reported as 40% (SIRT3; enzyme activity; inhibitor; 10 µM).
The inhibition of `CC(C)C1CC(=O)c2cc(Cl)cc(Br)c2O1` (centres unmarked) is reported as 4.4% (SIRT3; enzyme activity; inhibitor; fluorescence; 200 µM).
The inhibition of `CCCCCCCCCCCCNC(=S)NCCCC[C@H](NC(=O)OCc1ccccc1)C(=O)N[C@@H](Cc1c[nH]c2ccccc12)C(=O)N[C@@H](CCCNC(=N)N)C(N)=O` is reported as 62% (SIRT3; enzyme activity; inhibitor; 10 µM).
`O=c1c(O)c(-c2ccc(O)cc2)oc2cc(O[C@@H]3O[C@H](CO)[C@@H](O)[C@H](O)[C@H]3O)cc(O)c12` has an inhibition of 58.8% (PTGS1; enzyme activity; inhibitor; absorbance; 50 µM).
With `CCCC1CC(=O)c2cc(Cl)cc(Br)c2O1` (centres unmarked) the inhibition was 7% (SIRT3; enzyme activity; inhibitor; fluorescence; 200 µM).
`CC(=S)NCCCC[C@H](NC(=O)OCc1ccccc1)C(=O)N[C@@H](Cc1c[nH]c2ccccc12)C(=O)N[C@@H](CCCNC(=N)N)C(N)=O` has an inhibition of 43% (SIRT3; enzyme activity; inhibitor; 10 µM).
The inhibition of `O=C(Nc1ccc(S(=O)(=O)N2CCC(Cl)CC2)cc1)c1ccc([N+](=O)[O-])o1` is reported as 8% (Androgen receptor (Ar, Rattus norvegicus, UniProt P15207); ligand displacement; radioligand; 10 µM).
`CCCCC[C@@H]1CC(=O)c2cc(Cl)cc(Br)c2O1` has an inhibition of 3.9% (SIRT3; enzyme activity; inhibitor; fluorescence; 200 µM).
`Oc1cccc(Nc2nc(-c3ccc(F)cc3F)cs2)c1` gave an inhibition of -7.7% (Sodium-dependent serotonin transporter (SLC6A4, Homo sapiens, UniProt P31645); cell-free assay; 10 µM).
`O=C(COc1ccc2cc(C(=O)Nc3ccccc3)ccc2c1)NCc1ccc(O)c(O)c1` has an inhibition of 1% (Signal transducer and activator of transcription 5A, SH2 (Homo sapiens, UniProt P42229); ligand displacement; FP; 100 µM).
The inhibition of `CCCCCCCC1CC(=O)c2cc(Cl)cc(Br)c2O1` (centres unmarked) is reported as 8.3% (SIRT3; enzyme activity; inhibitor; fluorescence; 200 µM).
For `CCCCCCCCCCCCCC(=O)NCCCC[C@H](NS(C)(=O)=O)C(=O)N[C@H](C)C(=O)N[C@@H](CCCNC(=N)N)C(N)=O`, the inhibition was 10% (SIRT3; enzyme activity; inhibitor; 10 µM).
The inhibition of `CCCCCC1CC(=O)c2cc(Br)cc(Br)c2O1` (centres unmarked) is reported as 6.5% (SIRT3; enzyme activity; inhibitor; fluorescence; 200 µM).
`CCCCCCCCCCCCNC(=S)NCCCC[C@H](NC(=O)OCc1ccccc1)C(=O)N[C@@H](CCCCN)C(=O)N[C@@H](CCCNC(=N)N)C(N)=O` gave an inhibition of 54% (SIRT3; enzyme activity; inhibitor; 1 µM).
